Series [1] can be described thus: Aqueous solubility of the compound measured after 4 hrs by HPLC method. In kind it is physicochemical.
Series [2] addresses T1, Large neutral amino acids transporter small subunit 2 (Homo sapiens) (UniProt Q9UHI5).
T1 sequence (whole entry): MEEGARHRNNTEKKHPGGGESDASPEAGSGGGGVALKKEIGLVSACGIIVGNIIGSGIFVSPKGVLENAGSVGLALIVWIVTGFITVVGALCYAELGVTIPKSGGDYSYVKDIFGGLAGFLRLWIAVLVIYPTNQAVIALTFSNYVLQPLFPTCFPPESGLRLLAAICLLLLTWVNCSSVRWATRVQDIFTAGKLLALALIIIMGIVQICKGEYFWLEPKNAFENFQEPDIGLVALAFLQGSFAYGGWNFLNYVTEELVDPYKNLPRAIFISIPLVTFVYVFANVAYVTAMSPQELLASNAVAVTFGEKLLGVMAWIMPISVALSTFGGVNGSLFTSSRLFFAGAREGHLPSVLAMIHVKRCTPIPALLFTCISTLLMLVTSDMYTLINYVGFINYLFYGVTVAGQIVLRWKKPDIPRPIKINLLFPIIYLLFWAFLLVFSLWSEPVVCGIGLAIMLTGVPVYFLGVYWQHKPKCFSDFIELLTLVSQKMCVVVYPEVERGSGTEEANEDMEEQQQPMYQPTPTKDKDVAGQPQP
Briefly: Competitive inhibition of [14C]-L-alanine uptake at LAT2 in human MCF7 cells at 25 uM preincubated for 5 mins followed by addition of substrate measured during 5 mins by liquid scintillation counting. In kind it is cell-based.

Series [3] concerns the target T1, Large neutral amino acids transporter small subunit 2 (Homo sapiens). Briefly: Competitive inhibition of [14C]-L-alanine uptake at LAT2 in human MCF7 cells at 100 uM preincubated for 10 mins followed by addition of substrate measured during 5 mins by liquid scintillation counting. In kind it is cell-based. The method, boiled down:
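MCF-7 cells were seeded at 1 × 10^5 cells/well and used one day later. Cells were washed and pre-incubated 10 min at 37 °C in HEPES-buffered HBSS (choline chloride, pH 7.4). Uptake of 10.0 µM [14C]-L-alanine ran 5 min at 37 °C with test agent (1–1000 µM) or DMSO blank. Cells were then given three ice-cold washes, lysed in 0.1 M NaOH and counted by liquid scintillation; n=3.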

For series [4], the target named is T2, Large neutral amino acids transporter small subunit 1 (Homo sapiens, UniProt Q01650). Kind of series: Competitive binding to LAT1 in human MCF7 cells at 100 uM after 30 mins in presence of MCT1 inhibitor phloretin by HPLC analysis. It counts as cell-based. An outline of the steps: (§1)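 MCF-7 cells incubated 30 min at 37 °C in HBSS (pH 7.4) holding 100 µM test compound plus 500 µM competitor. Cells washed three times with ice-cold HBSS and lysed in 0.1 M NaOH. Cell-associated compound measured by HPLC against a lysate-spiked standard curve and normalised to protein. Mean ± SD, n=3.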

Series [5] deals with T2, Large neutral amino acids transporter small subunit 1. Kind of series: Competitive binding to LAT1 in human MCF7 cells at 100 uM after 30 mins in presence of unselective OATP substrate L-thyroxine by HPLC analysis. It counts as cell-based. An outline of the steps:
as §1

A short description of series [6]: Chemical stability of the compound in Tris-HCl buffer at pH 7.4 and 37 degreeC measured after 24 hrs by HPLC method. To be noted: pH 7.4, 24 h. It counts as physicochemical. The method, boiled down: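 Incubated in isotonic Tris-HCl buffer, pH 7.4, at 37 °C for 24 h; monitored by UV-HPLC.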
In series [7] the target is T2, Large neutral amino acids transporter small subunit 1. Kind of series: Inhibition of LAT1 in human MCF7 cells assessed as potentiation of cisplatin-induced antiproliferative activity by measuring reduction in cell viability at 100 uM measured after 24 hrs by resazurin dye-based fluorimetric analysis. The method, boiled down: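 MCF-7 cells seeded 2 × 10^4/well on collagen-coated plates, treated one day later in growth medium with inhibitor (25 or 100 µM) plus bestatin or cisplatin (100 µM) for up to 3 days. Viability read daily by resazurin fluorescence (ex 560/em 590 nm). Viability is treated relative to untreated control. Mean ± SD, n=3.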
(In general: The colour change of resazurin is a common sign of viable cells or microbes.)

Series [8] is described as follows: AUC (0 to 480 min) in mouse plasma at 23 umol/kg, ip administered as bolus by LC-MS analysis. It counts as ADME, organism-based. Also on record: dose 23 umol/kg, time < 8 hr, route intraperitoneal. To be noted: in vivo, 8 h. An outline of the steps:
(§2)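 Male adult mice (25 ± 5 g) given a single i.p. bolus at 23 µmol/kg. The dosing solution was 1.36 mM in 10% (v/v) DMSO, 20% (w/v) hydroxypropyl-β-cyclodextrin and 0.9% NaCl. Animals were decapitated at seven time points from 10 to 480 min. Plasma and tissues were acetonitrile-precipitated with repaglinide internal standard and analysed by LC-MS. Parameters were derived from concentration–time data, mean ± SEM (n=3).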

Series [9] can be described thus: AUC (0 to 480 min) in mouse heart at 23 umol/kg, ip administered as bolus by LC-MS analysis. In kind it is ADME, organism-based. Also noted: dose 23 umol/kg, time < 8 hr, route intraperitoneal. To be noted: in vivo, 8 h. The method, boiled down:
as §2

The nature of series [10]: Cmax in mouse liver at 23 umol/kg, ip administered as bolus by LC-MS analysis. As to conditions: in vivo. In kind it is ADME, organism-based. Also noted: dose 23 umol/kg, route intraperitoneal. An outline of the steps: as §2
The nature of series [11]: Fraction unbound in mouse kidney at 23 umol/kg, ip administered as bolus by LC-MS analysis. In kind it is ADME, organism-based. An outline of the steps: (§3)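 Unbound fraction was measured by equilibrium dialysis at 100 µM in mouse plasma and in brain, liver, kidney, heart and prostate homogenates.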
Series [12] in a line: Fraction unbound in mouse brain at 23 umol/kg, ip administered as bolus by LC-MS analysis. In kind it is ADME, organism-based. An outline of the steps:
as §3

Series [13] is described as follows: Unbound AUC (0 to 480 mins) in mouse prostate at 23 umol/kg, ip administered as bolus by LC-MS analysis. In kind it is ADME, organism-based, Prostate gland. As to conditions: in vivo. The method, boiled down:
(§4)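 Male mice (25 ± 5 g) dosed i.p. as a bolus at 23 µmol/kg in DMSO/hydroxypropyl-β-cyclodextrin/saline vehicle, sampled at time points 10–480 min; plasma and tissue homogenates (1:3 water) analysed by LC-MS. […] Mean ± SEM.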

Series [14] can be described thus: Unbound AUC (0 to 480 mins) in mouse liver at 23 umol/kg, ip administered as bolus by LC-MS analysis. In kind it is ADME, organism-based. To be noted: in vivo. An outline of the steps: as §4
Series [15] in a line: fCmax in mouse brain at 23 umol/kg, ip administered as bolus by LC-MS analysis. It counts as ADME, organism-based. As to conditions: in vivo. An outline of the steps: as §4
Series [16] is described as follows: fCmax in mouse heart at 23 umol/kg, ip administered as bolus by LC-MS analysis. It counts as ADME, organism-based. To be noted: in vivo. An outline of the steps:
as §4

Series [17] is described as follows: Tmax in mouse kidney at 23 umol/kg, ip administered as bolus by LC-MS analysis. It counts as ADME, organism-based. An outline of the steps: (§5)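 Adult male mice (25 ± 5 g) given a single i.p. bolus of 23 µmol/kg, dosing solution 1.36 mM in 10% (v/v) DMSO, 20% (w/v) hydroxypropyl-β-cyclodextrin, 0.9% NaCl in water. Decapitation at time points 10–480 min; plasma, brain, liver, prostate, kidney, heart collected. Acetonitrile precipitation with repaglinide internal standard, LC-MS (ESI positive). tmax and t½β taken from concentration-time data; mean ± SEM, n=3.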

Series [18] can be described thus: Terminal half life in mouse plasma at 23 umol/kg, ip administered as bolus by LC-MS analysis. In kind it is ADME, organism-based. To be noted: read-out: beta t1/2. The method, boiled down:
as §5

Series [19] is described as follows: Terminal half life in mouse prostate at 23 umol/kg, ip administered as bolus by LC-MS analysis. In kind it is ADME, organism-based, Prostate gland. To be noted: read-out: beta t1/2. An outline of the steps:
as §5

Series [20] is described as follows: Plasma concentration in mouse at 23 umol/kg, ip measured after 180 mins. It counts as ADME, organism-based.
Series [21] can be described thus: Metabolic stability in mouse liver microsomes at 37 degreeC in presence of NADPH regenerating system measured after 2 hrs by HPLC analysis. It counts as ADME, Microsome. The method, boiled down:
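Incubated at 37 °C for 2 h with mouse liver S9 fraction or with mouse liver microsomes plus NADPH; monitored by UV-HPLC chromatograms.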
On the technique in general: Liver microsomes are a subcellular fraction often used to study metabolism.

Values after ≈ are worked out from the molar mass of the structure shown. Active and inactive are the calls of the source. No cut-off for these calls is given here.

T2 sequence (Q01650 whole entry): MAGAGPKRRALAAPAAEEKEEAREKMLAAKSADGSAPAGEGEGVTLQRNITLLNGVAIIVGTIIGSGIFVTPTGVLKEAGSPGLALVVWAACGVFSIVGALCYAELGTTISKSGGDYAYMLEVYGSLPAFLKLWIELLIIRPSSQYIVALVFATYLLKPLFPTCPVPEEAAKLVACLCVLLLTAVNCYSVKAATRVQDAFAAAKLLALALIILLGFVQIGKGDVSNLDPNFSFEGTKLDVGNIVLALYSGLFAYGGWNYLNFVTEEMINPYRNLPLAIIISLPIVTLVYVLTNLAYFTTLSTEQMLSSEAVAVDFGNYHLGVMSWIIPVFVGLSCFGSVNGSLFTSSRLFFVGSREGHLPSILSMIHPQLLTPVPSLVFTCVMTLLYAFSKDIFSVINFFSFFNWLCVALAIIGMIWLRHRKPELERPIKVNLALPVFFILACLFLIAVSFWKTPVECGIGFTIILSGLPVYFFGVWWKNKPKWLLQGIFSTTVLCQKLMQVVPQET

One may read the solubility as the dissolved amount per volume that the medium holds. Lower therefore signals a poorly soluble substance. One may read the inhibition as the drop in the measured response relative to a control, in per cent. Usually fraction unbound stands for free concentration divided by total concentration. One may read the Tmax as the time at which the peak concentration occurs. The compound `CNC(=O)COc1ccc(-c2c(C#N)c(NC(=O)c3cccc(C[C@H](N)C(=O)O)c3)n3c(nc4ccccc43)c2C#N)cc1` returned a solubility at 4 h in series [1] of 1160 µg/mL (≈ 1970 µM). The inhibition entry in series [2] was “inactive”. For the same compound, the inhibition in series [3] came out at 3.93%. In addition, the outcome in series [4] and in series [5] was Active. Further, the Stability entry in series [6] and in series [21] was “Stable” throughout. Further, the Activity in [7] came out at 65%. Besides, the results for the AUC in series [8] and in [9] were 795 nmol/min/mL and 249 nmol/g/min, respectively. Further, in series [10], the Cmax came to 38.7 nmol/g. Also, the fraction unbound in [11] is 0.0166; in series [12], 0.0103. Besides, the fAUC in series [13] was determined as 18.4 nmol/g/min; in series [14] it was 18.9 nmol/g/min. In addition, the fCmax in series [15] came out at 0.02 nmol/g; in series [16] it was 0.08 nmol/g. In series [17], the time of peak concentration (Tmax) was 10 min. For the same compound, the half-life is 44.9 min in [18] and 12 min in [19]. The compound also displayed a concentration at 3 h in series [20] of 230 nM.

Source of the values: ChEMBL document CHEMBL4425108, “A Selective and Slowly Reversible Inhibitor of l-Type Amino Acid Transporter 1 (LAT1) Potentiates Antiproliferative Drug Efficacy in Cancer Cells” (J Med Chem, 2016).
